Measurements as given in ChEMBL document CHEMBL4689842, “EUbOPEN Chemogenomics Library wave 1” (2021).
Values joined by “and” are separate entries in the source; they are usually repeats but may differ in a detail not shown here. Equal entries are not always repeated.

Tests used:
Format in all cases: toxicity, cell-based
U2OS [1] = test: Multiplex assay against U2OS; conditions: human, 10 µM, compound concentration 10 uM
Outline: (§1)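 With compound added, live cells were imaged on a CQ1 microscope at 37°C and 5% CO2; staining with Hoechst33342, BioTracker Green Microtubule Cytoskeleton Dye, MitoTracker Red and Annexin V Alexa Fluor 680 had been done at seeding. The CellPathfinder machine-learning gating scheme split cells into Hoechst high-intensity objects or normal cells, normal cells into healthy, pyknosed or fragmented nuclei, and pyknosed cells into mitotic or apoptotic. The tubulin, mitochondrial-mass and membrane-permeability phenotypes are per cents of healthy-nucleus cells.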

Fibroblast [2] = test: Multiplex assay against human fibroblast; conditions: 10 µM, compound concentration 10 uM; outline: as §1
HEK-293T [3] = test: Incucyte cell viability with HEK293T; conditions: human, 10 µM, compound concentration 10 uM; note: filed as whole numbers so only -1 and 0 and 1 occur
U2OS [4] = test: Incucyte cell viability with U2OS; conditions: human, 10 µM, compound concentration 10 uM; note: filed as whole numbers so only -1 and 0 and 1 occur
Fibroblast [5] = test: Incucyte cell viability with human fibroblast; conditions: 10 µM, compound concentration 10 uM; note: filed as whole numbers so only -1 and 0 and 1 occur
HEK-293T [6] = test: Multiplex assay against HEK293T; conditions: human, 10 µM, compound concentration 10 uM; outline: as §1;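 for Population Tubulin-Different-Phenotype (%): share of the cells with healthy nuclei that show this phenotype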
[7] = 0 h, replicate number 1, timepoint 0 hours
[8] = 6 h, replicate number 1, timepoint 6 hours
[9] = 12 h, replicate number 1, timepoint 12 hours
[10] = 18 h, replicate number 1, timepoint 18 hours
[11] = 24 h, replicate number 1, timepoint 24 hours

## O=C(O)c1ccc2c(c1)nc(Nc1cccc(Cl)c1)c1ccncc12 [SILMITASERTIB]
U2OS [1]; 12 h, replicate 1
  Population Apoptotic (%): 50% and 36%
  Population Fragmented Nuclei (%): 5%
  Population Healthy Nuclei (%): 87% and 85%
  Population Hoechst High Intensity Objects (%): 4%
  Population Membrane Permeable-Phenotype (%): 11% and 8%
  Population Mitotic Cells (%): 50% and 63%
  Population Normal (%): 95%
  Population Pyknosed Nuclei (%): 7%
  Population Tubulin-Different-Phenotype (%): 19% and 32%
  Total Cell Count: 163 and 151
U2OS [1]; 12 h, replicate 2
  Population Apoptotic (%): 33%
  Population Fragmented Nuclei (%): 6% and 8%
  Population Healthy Nuclei (%): 90%
  Population Hoechst High Intensity Objects (%): 6% and 13%
  Population Membrane Permeable-Phenotype (%): 10% and 4%
  Population Mitochondria Different-Phenotype (%): 27% and 26%
  Population Mitotic Cells (%): 66%
  Population Normal (%): 93% and 86%
  Population Pyknosed Nuclei (%): 2% and 4%
  Population Tubulin-Different-Phenotype (%): 31% and 18%
  Total Cell Count: 140 and 110
U2OS [1]; 24 h, replicate 1
  Population Apoptotic (%): 23% and 50%
  Population Fragmented Nuclei (%): 9% and 4%
  Population Healthy Nuclei (%): 82% and 91%
  Population Hoechst High Intensity Objects (%): 1% and 3%
  Population Membrane Permeable-Phenotype (%): 14% and 6%
  Population Mitochondria Different-Phenotype (%): 20% and 35%
  Population Mitotic Cells (%): 76% and 50%
  Population Normal (%): 98% and 96%
  Population Pyknosed Nuclei (%): 8% and 4%
  Population Tubulin-Different-Phenotype (%): 33% and 35%
  Total Cell Count: 208 and 206
U2OS [1]; 24 h, replicate 2
  Population Apoptotic (%): 25% and 11%
  Population Fragmented Nuclei (%): 8%
  Population Healthy Nuclei (%): 83% and 76%
  Population Hoechst High Intensity Objects (%): 4%
  Population Membrane Permeable-Phenotype (%): 10% and 5%
  Population Mitochondria Different-Phenotype (%): 41%
  Population Mitotic Cells (%): 75% and 88%
  Population Normal (%): 95%
  Population Pyknosed Nuclei (%): 7% and 14%
  Population Tubulin-Different-Phenotype (%): 31% and 30%
  Total Cell Count: 168 and 127
Fibroblast [2]; 12 h, replicate 1
  Population Apoptotic (%): 75% and 73%
  Population Fragmented Nuclei (%): 29% and 31%
  Population Healthy Nuclei (%): 56% and 60%
  Population Hoechst High Intensity Objects (%): 20% and 12%
  Population Membrane Permeable-Phenotype (%): 10% and 4%
  Population Mitochondria Different-Phenotype (%): 2% and 3%
  Population Mitotic Cells (%): 25% and 26%
  Population Normal (%): 79% and 87%
  Population Pyknosed Nuclei (%): 14% and 7%
  Population Tubulin-Different-Phenotype (%): 6% and 4%
  Total Cell Count: 314 and 234
Fibroblast [2]; 12 h, replicate 2
  Population Apoptotic (%): 33% and 60%
  Population Fragmented Nuclei (%): 60% and 64%
  Population Healthy Nuclei (%): 33% and 25%
  Population Hoechst High Intensity Objects (%): 30% and 32%
  Population Membrane Permeable-Phenotype (%): 17% and 15%
  Population Mitochondria Different-Phenotype (%): 11% and 7%
  Population Mitotic Cells (%): 66% and 40%
  Population Normal (%): 69% and 67%
  Population Pyknosed Nuclei (%): 5% and 9%
  Population Tubulin-Different-Phenotype (%): 29% and 23%
  Total Cell Count: 73 and 76
Fibroblast [2]; 24 h, replicate 1
  Population Apoptotic (%): 53%
  Population Fragmented Nuclei (%): 32% and 26%
  Population Healthy Nuclei (%): 53% and 60%
  Population Hoechst High Intensity Objects (%): 19% and 17%
  Population Membrane Permeable-Phenotype (%): 5%
  Population Mitochondria Different-Phenotype (%): 2%
  Population Mitotic Cells (%): 46%
  Population Normal (%): 80% and 82%
  Population Pyknosed Nuclei (%): 14% and 13%
  Total Cell Count: 314 and 235
Fibroblast [2]; 24 h, replicate 2
  Population Apoptotic (%): 66% and 50%
  Population Fragmented Nuclei (%): 62%
  Population Healthy Nuclei (%): 26% and 29%
  Population Hoechst High Intensity Objects (%): 27% and 33%
  Population Membrane Permeable-Phenotype (%): 14% and 6%
  Population Mitotic Cells (%): 33% and 50%
  Population Normal (%): 72% and 66%
  Population Pyknosed Nuclei (%): 11% and 7%
  Population Tubulin-Different-Phenotype (%): 21% and 31%
  Total Cell Count: 73 and 81
HEK-293T [3]; [7]
  Growth Rate: 0
HEK-293T [3]; [8]
  Growth Rate: 0
HEK-293T [3]; [9]
  Growth Rate: 0
HEK-293T [3]; [10]
  Growth Rate: 0
HEK-293T [3]; [11]
  Growth Rate: 0
U2OS [4]; [7]
  Growth Rate: 0
U2OS [4]; 0 h, replicate number 2, timepoint 0 hours
  Growth Rate: 1
U2OS [4]; [8]
  Growth Rate: 1
U2OS [4]; 6 h, replicate number 2, timepoint 6 hours
  Growth Rate: 0
U2OS [4]; [9]
  Growth Rate: 0
U2OS [4]; [10]
  Growth Rate: 0
U2OS [4]; [11]
  Growth Rate: 0
Fibroblast [5]; [7]
  Growth Rate: 0
Fibroblast [5]; [9]
  Growth Rate: 1
Fibroblast [5]; [10]
  Growth Rate: 0
Fibroblast [5]; 18 h, replicate number 2, timepoint 18 hours
  Growth Rate: 1
Fibroblast [5]; [11]
  Growth Rate: 0
Fibroblast [5]; 24 h, replicate number 2, timepoint 24 hours
  Growth Rate: 1
HEK-293T [6]; 12 h, replicate 1
  Population Apoptotic (%): 24% and 17%
  Population Fragmented Nuclei (%): 14% and 17%
  Population Healthy Nuclei (%): 67% and 65%
  Population Hoechst High Intensity Objects (%): 10% and 15%
  Population Membrane Permeable-Phenotype (%): 8% and 6%
  Population Mitochondria Different-Phenotype (%): 5% and 4%
  Population Mitotic Cells (%): 76% and 82%
  Population Normal (%): 89% and 84%
  Population Pyknosed Nuclei (%): 17%
  Population Tubulin-Different-Phenotype (%): 7% and 6%
  Total Cell Count: 624 and 579
HEK-293T [6]; 12 h, replicate 2
  Population Apoptotic (%): 11% and 7%
  Population Fragmented Nuclei (%): 8% and 10%
  Population Healthy Nuclei (%): 84% and 85%
  Population Hoechst High Intensity Objects (%): 3% and 2%
  Population Membrane Permeable-Phenotype (%): 4% and 1%
  Population Mitochondria Different-Phenotype (%): 9%
  Population Mitotic Cells (%): 88% and 92%
  Population Normal (%): 96% and 97%
  Population Pyknosed Nuclei (%): 6% and 3%
  Total Cell Count: 1391 and 1841
HEK-293T [6]; 24 h, replicate 1
  Population Apoptotic (%): 28% and 16%
  Population Fragmented Nuclei (%): 14%
  Population Healthy Nuclei (%): 77% and 74%
  Population Hoechst High Intensity Objects (%): 6% and 14%
  Population Membrane Permeable-Phenotype (%): 10%
  Population Mitochondria Different-Phenotype (%): 5% and 3%
  Population Mitotic Cells (%): 71% and 84%
  Population Normal (%): 93% and 85%
  Population Pyknosed Nuclei (%): 8% and 9%
  Population Tubulin-Different-Phenotype (%): 5% and 15%
  Total Cell Count: 718 and 592
HEK-293T [6]; 24 h, replicate 2
  Population Apoptotic (%): 9% and 4%
  Population Fragmented Nuclei (%): 15% and 30%
  Population Healthy Nuclei (%): 79% and 67%
  Population Hoechst High Intensity Objects (%): 7% and 4%
  Population Membrane Permeable-Phenotype (%): 9% and 4%
  Population Mitochondria Different-Phenotype (%): 6% and 0%
  Population Mitotic Cells (%): 90% and 95%
  Population Normal (%): 92% and 95%
  Population Pyknosed Nuclei (%): 4% and 1%
  Total Cell Count: 1562 and 3163
